# Results: ChEMBL document CHEMBL4196220, “Synthesis and Discovery of Arylpiperidinylquinazolines: New Inhibitors of the Vesicular Monoamine Transporter” (J Med Chem, 2018)
# The source made the active and inactive calls. The calls are words filed in the database; no cut-off is given here.
# Experiments:
# [1] = biological target: T1, Synaptic vesicular amine transporter (Homo sapiens, UniProt Q05940); test: Displacement of [3H]DHTB from human VMAT2 expressed in HEK293 cell membranes incubated for 90 mins by microbeta scintillation counting method
# How it was run: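 Tris buffer without ATP, 90 min at room temperature. Nonspecific binding defined with 2 μM DHTB. Filtermat filtration and microBeta counting. Test compounds 1 nM–10 μM.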
# [2] = biological target: T1, Synaptic vesicular amine transporter; test: Displacement of [3H]reserpine from human VMAT2 expressed in HEK293 cell membranes incubated for 60 mins by scintillation counting method
# [3] = biological target: T1, Synaptic vesicular amine transporter; test: Displacement of [3H](+)-syn-Ethyl 1-(2-(2,4-Dioxo-1,2-dihydroquinazolin-3(4H)-yl)ethyl)-4-(4-fluorophenyl)piperidine-3-carboxylate from human VMAT2 expressed in HEK293 cell membranes incubated for 60 mins by scintillation counting method
# How it was run: (§1)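 Membranes from confluent HEK-293 cells stably expressing human VMAT2, prepared by osmotic shock and restored with Tris/K tartrate/MgSO4. About 50−75 μg protein per assay with [3H](+)-5b at 50−100 nM final. Incubated 60 min at 4 °C in the dark. Filtration, then beta counting.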
# HEK293 [4] = test: Cytotoxicity in HEK293 cells expressing human VMAT2 assessed as reduction in cell viability at 10 uM incubated for 24 hrs by MTT assay; assay type: cell-based; conditions: hek293, 24 h
# How it was run: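 HEK-VMAT2 cells plated at 5 × 10^4 per well. Drugs added on day 2 to triplicate wells, all with 0.1% DMSO, for 24 h. MTT reagent then 2 h at 37 °C, solvent added, read at 590 nm. Values normalized to control cells. One-way ANOVA with post hoc test.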
# [5] = biological target: 5-hydroxytryptamine receptor 2A (Homo sapiens, UniProt P28223); test: biochemical; assay type: cell-based, HEK293
# [6] = biological target: Synaptic vesicular amine transporter (Mus musculus, UniProt Q8BRU6); test: Inhibition of VMAT2 in C57Bl/6J mouse striatal membranes assessed as reduction in [3H[-5HT uptake pre-incubated for 10 mins before [3H[-5HT addition and measured after 8 mins; assay type: cell membranes, Striatum, Membrane
# [7] = biological target: T1, Synaptic vesicular amine transporter; test: Inhibition of human VMAT2 expressed in HEK293 cell membranes assessed as reduction in [3H[-5HT uptake pre-incubated for 10 mins before [3H[-5HT addition and measured after 6 mins; assay type: cell-based
# How it was run: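 Vesicular membranes from HEK-hVMAT2 cells: differential centrifugation, osmotic shock, then resuspension in uptake buffer (tartrate/Tris/KCl/MgSO4, ascorbate, tropolone, pargyline, pH 7.4, 2 mM MgATP). Drug preincubation 10 min at 30 °C. Stopped by filtration. Duplicate wells, IC50.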
# [8] = biological target: T1, Synaptic vesicular amine transporter; test: Binding affinity to human VMAT2 expressed in HEK293 cell membranes by scintillation counting method based saturation binding assay
# How it was run: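 Saturation binding on HEK-VMAT2 membranes, with duplicate points mixing labeled and unlabeled ligand. [3H](+)-5b: 5–600 nM, 60 min at 4 °C in the dark, buffer with 2 mM MgATP. 3−4 independent experiments.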
# [9] = biological target: T1, Synaptic vesicular amine transporter; test: Binding affinity to human VMAT2 expressed in HEK293 cell membranes in presence of 2 mM Mg-ATP by scintillation counting method; conditions: tested as the 3H-labelled form; how it was run: as §1
# [10] = biological target: T1, Synaptic vesicular amine transporter; test: Binding affinity to human VMAT2 expressed in HEK293 cell membranes assessed as observed associate rate constant at 24 to 28 nM in presence of 2 mM Mg-ATP by scintillation counting method; conditions: tested as the 3H-labelled form
# How it was run: (§2)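 Kinetics for the [3H](+)-5b site on HEK-293 membranes expressing human VMAT2, run with 2 mM Mg-ATP. Excess unlabeled ligand of the same kind was used. Association at a single radioligand concentration was fitted as one-phase exponential association to give kobs.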
# [11] = biological target: T1, Synaptic vesicular amine transporter; test: Binding affinity to human VMAT2 expressed in HEK293 cell membranes assessed as half life at 24 to 28 nM in presence of 2 mM Mg-ATP by scintillation counting method; conditions: tested as the 3H-labelled form; how it was run: as §2
# [12] = biological target: Sodium-dependent dopamine transporter (Homo sapiens, UniProt Q01959); test: Displacement of [125I]RTI-55 from human DAT expressed in HEK293 cell membranes
# How it was run: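 Total particulate membranes from HEK-293 cells stably expressing hDAT, with [125I]RTI-55 at 40−60 pM. Nonspecific binding defined with 5 μM mazindol.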
# [13] = biological target: T2, 5-hydroxytryptamine receptor 1A (Homo sapiens) (UniProt P08908); test: Binding affinity to 5HT1A receptor (unknown origin)
# T2 sequence (whole entry): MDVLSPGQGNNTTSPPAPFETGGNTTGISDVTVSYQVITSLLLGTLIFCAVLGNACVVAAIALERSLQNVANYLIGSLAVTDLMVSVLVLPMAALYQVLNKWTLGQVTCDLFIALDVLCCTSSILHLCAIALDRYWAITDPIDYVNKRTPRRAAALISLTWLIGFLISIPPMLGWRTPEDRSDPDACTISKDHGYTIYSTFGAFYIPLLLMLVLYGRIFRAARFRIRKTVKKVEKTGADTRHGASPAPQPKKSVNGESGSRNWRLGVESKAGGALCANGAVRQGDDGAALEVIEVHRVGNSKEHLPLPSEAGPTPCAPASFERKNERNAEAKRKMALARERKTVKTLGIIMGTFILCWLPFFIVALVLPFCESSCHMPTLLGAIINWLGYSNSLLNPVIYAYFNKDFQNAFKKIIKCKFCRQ
# [14] = biological target: Sodium-dependent serotonin transporter (Homo sapiens, UniProt P31645); test: Displacement of [125I]RTI-55 from human SERT expressed in HEK293 cell membranes
# [15] = biological target: Sodium-dependent noradrenaline transporter (Homo sapiens, UniProt P23975); test: Displacement of [125I]RTI-55 from human NET expressed in HEK293 cell membranes
# HEK293 [16] = test: Cytotoxicity in HEK293 cells expressing human VMAT2 assessed as reduction in cell viability at 1 uM incubated for 24 hrs by MTT assay; assay type: cell-based; conditions: hek293, 24 h
# How it was run: (§3)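 HEK-293 cells stably expressing human VMAT2, seeded at 5 × 10^4 cells/well in DMEM with 10% FetalClone, penicillin/streptomycin and G418. On day 2, compound in DMEM was added to triplicate wells, with 0.1% DMSO in all conditions, for 24 h. MTT reagent was then added for 2 h at 37 °C, followed by solvent. Absorbance read at 590 nm, normalized to control cells, and analyzed by one-way ANOVA with Dunnett's test.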
# HEK293 [17] = test: Cytotoxicity in HEK293 cells expressing human VMAT2 assessed as reduction in cell viability at 3 uM incubated for 24 hrs by MTT assay; assay type: cell-based; conditions: hek293, 24 h; how it was run: as §3
# Sequence of Synaptic vesicular amine transporter (Mus musculus, UniProt Q8BRU6) (Q8BRU6 whole entry): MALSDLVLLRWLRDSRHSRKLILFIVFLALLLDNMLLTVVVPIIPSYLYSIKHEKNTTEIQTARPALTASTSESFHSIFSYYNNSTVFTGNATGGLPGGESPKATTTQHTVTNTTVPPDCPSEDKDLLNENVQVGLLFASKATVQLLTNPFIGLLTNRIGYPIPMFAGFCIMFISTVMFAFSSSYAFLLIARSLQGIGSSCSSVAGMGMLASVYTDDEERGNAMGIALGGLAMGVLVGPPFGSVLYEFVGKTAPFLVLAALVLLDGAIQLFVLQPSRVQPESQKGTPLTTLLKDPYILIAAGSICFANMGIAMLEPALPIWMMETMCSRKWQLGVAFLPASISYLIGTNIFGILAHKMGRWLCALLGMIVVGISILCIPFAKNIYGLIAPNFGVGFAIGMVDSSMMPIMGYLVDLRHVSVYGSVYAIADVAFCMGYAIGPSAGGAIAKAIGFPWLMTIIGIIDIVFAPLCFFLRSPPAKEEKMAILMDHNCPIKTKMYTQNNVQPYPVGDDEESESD
# Sequence of 5-hydroxytryptamine receptor 2A (P28223 whole entry): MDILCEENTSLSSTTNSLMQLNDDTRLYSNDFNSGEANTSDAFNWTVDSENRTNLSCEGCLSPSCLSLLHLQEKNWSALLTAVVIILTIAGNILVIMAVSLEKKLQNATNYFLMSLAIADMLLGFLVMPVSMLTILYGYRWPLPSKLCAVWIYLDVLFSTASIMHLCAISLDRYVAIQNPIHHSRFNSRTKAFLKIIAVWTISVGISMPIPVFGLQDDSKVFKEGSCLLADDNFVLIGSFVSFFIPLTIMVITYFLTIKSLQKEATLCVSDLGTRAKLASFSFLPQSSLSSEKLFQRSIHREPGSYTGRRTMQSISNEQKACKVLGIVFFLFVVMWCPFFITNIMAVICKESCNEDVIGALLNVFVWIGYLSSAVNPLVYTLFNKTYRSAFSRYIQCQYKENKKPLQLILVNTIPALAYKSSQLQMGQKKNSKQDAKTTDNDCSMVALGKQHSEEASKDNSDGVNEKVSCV
# Sequence of Sodium-dependent dopamine transporter (Q01959 whole entry): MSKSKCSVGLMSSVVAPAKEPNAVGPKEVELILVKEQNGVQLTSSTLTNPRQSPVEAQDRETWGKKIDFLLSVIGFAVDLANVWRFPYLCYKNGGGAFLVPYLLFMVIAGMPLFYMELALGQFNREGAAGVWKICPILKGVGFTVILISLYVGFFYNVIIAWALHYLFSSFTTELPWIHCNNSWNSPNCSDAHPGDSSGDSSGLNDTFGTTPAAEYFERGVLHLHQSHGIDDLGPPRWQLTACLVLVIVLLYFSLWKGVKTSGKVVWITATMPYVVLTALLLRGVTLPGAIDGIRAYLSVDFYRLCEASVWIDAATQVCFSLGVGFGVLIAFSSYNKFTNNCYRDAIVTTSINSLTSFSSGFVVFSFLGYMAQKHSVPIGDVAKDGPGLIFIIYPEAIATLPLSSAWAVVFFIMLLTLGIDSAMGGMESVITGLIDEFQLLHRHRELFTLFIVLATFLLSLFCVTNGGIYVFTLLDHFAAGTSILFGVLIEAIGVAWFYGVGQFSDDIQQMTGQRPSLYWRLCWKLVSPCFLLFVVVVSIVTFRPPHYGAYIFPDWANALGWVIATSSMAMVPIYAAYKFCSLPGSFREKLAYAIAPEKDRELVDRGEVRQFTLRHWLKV
# T1 sequence (Q05940 whole entry): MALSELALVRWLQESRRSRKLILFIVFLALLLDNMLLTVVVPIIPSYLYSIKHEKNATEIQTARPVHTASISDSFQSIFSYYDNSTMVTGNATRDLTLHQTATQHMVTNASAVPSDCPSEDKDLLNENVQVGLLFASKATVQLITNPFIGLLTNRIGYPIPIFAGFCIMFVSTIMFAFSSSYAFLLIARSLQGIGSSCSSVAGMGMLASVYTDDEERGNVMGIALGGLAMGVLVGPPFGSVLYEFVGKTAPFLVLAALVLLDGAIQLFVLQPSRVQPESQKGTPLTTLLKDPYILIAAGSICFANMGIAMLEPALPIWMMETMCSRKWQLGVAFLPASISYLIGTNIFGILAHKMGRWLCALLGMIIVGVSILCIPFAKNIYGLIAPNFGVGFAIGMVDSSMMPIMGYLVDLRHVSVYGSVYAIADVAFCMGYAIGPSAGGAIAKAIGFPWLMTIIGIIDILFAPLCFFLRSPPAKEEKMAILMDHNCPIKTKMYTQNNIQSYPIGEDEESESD
# Sequence of Sodium-dependent noradrenaline transporter (P23975 whole entry): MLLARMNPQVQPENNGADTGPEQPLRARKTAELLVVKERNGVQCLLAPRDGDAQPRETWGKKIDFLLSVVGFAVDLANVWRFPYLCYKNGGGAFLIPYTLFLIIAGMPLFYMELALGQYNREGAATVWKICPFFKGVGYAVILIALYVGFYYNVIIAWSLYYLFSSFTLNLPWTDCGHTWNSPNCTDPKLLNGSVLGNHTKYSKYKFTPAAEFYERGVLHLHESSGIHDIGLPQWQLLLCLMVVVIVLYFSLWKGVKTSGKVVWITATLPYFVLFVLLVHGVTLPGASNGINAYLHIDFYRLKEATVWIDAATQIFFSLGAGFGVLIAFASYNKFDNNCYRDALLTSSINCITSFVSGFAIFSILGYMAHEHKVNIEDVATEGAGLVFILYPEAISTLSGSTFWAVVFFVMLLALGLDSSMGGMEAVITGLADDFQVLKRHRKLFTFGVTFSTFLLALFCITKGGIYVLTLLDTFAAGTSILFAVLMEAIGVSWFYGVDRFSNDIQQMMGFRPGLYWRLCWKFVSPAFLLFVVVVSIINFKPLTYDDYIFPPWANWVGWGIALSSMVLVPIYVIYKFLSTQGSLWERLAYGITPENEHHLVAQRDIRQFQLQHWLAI
# Sequence of Sodium-dependent serotonin transporter (P31645 whole entry): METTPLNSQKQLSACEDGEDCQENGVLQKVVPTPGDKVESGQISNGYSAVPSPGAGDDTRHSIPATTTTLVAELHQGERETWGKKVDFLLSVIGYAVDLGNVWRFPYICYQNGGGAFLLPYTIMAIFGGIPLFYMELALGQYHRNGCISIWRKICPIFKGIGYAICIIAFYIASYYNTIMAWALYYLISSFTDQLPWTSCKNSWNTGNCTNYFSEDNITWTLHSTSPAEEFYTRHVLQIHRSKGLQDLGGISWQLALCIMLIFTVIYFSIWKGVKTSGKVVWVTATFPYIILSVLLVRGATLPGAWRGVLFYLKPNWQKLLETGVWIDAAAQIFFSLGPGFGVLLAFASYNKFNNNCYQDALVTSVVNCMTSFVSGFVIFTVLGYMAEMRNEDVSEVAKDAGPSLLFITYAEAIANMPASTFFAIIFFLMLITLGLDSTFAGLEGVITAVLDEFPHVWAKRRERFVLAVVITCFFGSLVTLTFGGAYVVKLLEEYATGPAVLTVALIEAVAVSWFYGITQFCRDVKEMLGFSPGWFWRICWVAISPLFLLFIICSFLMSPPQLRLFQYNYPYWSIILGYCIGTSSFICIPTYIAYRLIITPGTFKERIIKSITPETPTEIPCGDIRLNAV
Compound,Ki [1] [nM],Ki [2] [nM],Ki [3] [nM],Activity (HEK293 [4]),Ki [5] [nM],IC50 [6] [nM],IC50 [7] [nM],Ki [12] [nM],Activity [13],further results
CCC1(O)CC2c3cc(OC)c(OC)cc3CCN2CC1CC(C)C (stereo unspecified),64,83,1930,Non-Toxic,> 10000,49.6,154,,,
COc1cc2c(cc1OC)C1CC(O)C(CC(C)C)CN1CC2 (stereo unspecified),,,,Non-Toxic,6.7,19.8,,,,Bmax [8]: 41.2 pmol/mg
CNC(C)Cc1ccccc1 (stereo unspecified),346000,6400,24500,Non-Toxic,101000,2740,3620,,,
CCOC(=O)[C@H]1CN(CCn2c(=O)[nH]c3ccccc3c2=O)CC[C@H]1c1ccc(F)cc1,,,,,,,,,,Bmax ([8]; tested as the 3H-labelled form): 13.5 pmol/mg; fold change (FC) [9]: 15; K [10]: 0.051; T1/2 [11]: < 1 min
CCOC(=O)[C@@H]1CN(CCn2c(=O)[nH]c3ccccc3c2=O)CC[C@@H]1c1ccc(F)cc1 (racemic),,,,Non-Toxic,2380,3.46,,4170,inactive,
CCOC(=O)[C@@H]1CN(CCn2c(=O)[nH]c3ccccc3c2=O)CC[C@@H]1c1ccc(C(F)(F)F)cc1 (racemic),> 10000,> 10000,720,,> 10000,,2900,> 10000,inactive,
CCOC(=O)[C@@H]1CN(CCn2c(=O)[nH]c3ccccc3c2=O)CC[C@@H]1c1ccc(N(C)C)cc1 (racemic),> 10000,> 10000,1960,,> 10000,,5800,> 10000,inactive,
CCOC(=O)[C@@H]1CN(CCn2c(=O)[nH]c3ccccc3c2=O)CC[C@@H]1c1ccccc1 (racemic),> 7700,70,287,Non-Toxic,> 10000,9.1,19.7,1610,inactive,
CCOC(=O)[C@@H]1CN(CCn2c(=O)[nH]c3ccccc3c2=O)CC[C@@H]1c1cccs1 (racemic),6160,450,900,Non-Toxic,> 9300,31.5,101,> 7100,inactive,
CCOC(=O)[C@@H]1CN(CCn2c(=O)[nH]c3ccccc3c2=O)CC[C@@H]1c1cccc(C(F)(F)F)c1 (racemic),> 10000,990,350,Non-Toxic,> 10000,12.8,125,> 10000,inactive,
CCOC(=O)[C@@H]1CN(CCn2c(=O)[nH]c3ccccc3c2=O)CC[C@@H]1c1ccc(-c2ccccc2)cc1 (racemic),> 10000,> 10000,3770,,> 10000,,> 10000,> 10000,inactive,
CCOC(=O)[C@@H]1CN(CCn2c(=O)[nH]c3ccccc3c2=O)CC[C@@H]1c1cccc2c1OCCO2 (racemic),,,,,> 10000,,,> 10000,inactive,
CCOC(=O)[C@@H]1CN(CCn2c(=O)[nH]c3ccccc3c2=O)CC[C@H]1c1ccc(F)cc1 (racemic),,,,Non-Toxic,37.3,24.7,,> 9300,inactive,
CCOC(=O)[C@@H]1CN(CCn2c(=O)[nH]c3ccccc3c2=O)CC[C@@H]1c1ccc(C)cc1 (racemic),> 9100,> 10000,452,,> 10000,,2700,7300,inactive,
CCOC(=O)c1ccc([C@H]2CCN(CCn3c(=O)[nH]c4ccccc4c3=O)C[C@H]2C(=O)OCC)cc1 (racemic),,,,,> 10000,,,> 10000,inactive,
"CCOC(=O)C1CN(CCn2c(=O)[nH]c3ccccc3c2=O)CCC1c1ccc(F)cc1 (single isomer, unassigned; (+)) [listing 1 of 2 here]",,,,Non-Toxic,> 10000,3.39,,2440,,Ki [14]: > 10000 nM; Ki [15]: > 10000 nM
"CCOC(=O)C1CN(CCn2c(=O)[nH]c3ccccc3c2=O)CCC1c1ccc(F)cc1 (single isomer, unassigned; (+)) [listing 2 of 2 here]",,,,,,,,,inactive,
"CCOC(=O)C1CN(CCn2c(=O)[nH]c3ccccc3c2=O)CCC1c1ccc(F)cc1 (single isomer, unassigned; (-)) [listing 1 of 2 here]",,,,,,6.6,,9900,,Ki ([5]; hek293): > 10000 nM
"CCOC(=O)C1CN(CCn2c(=O)[nH]c3ccccc3c2=O)CCC1c1ccc(F)cc1 (single isomer, unassigned; (-)) [listing 2 of 2 here]",,,,,,,,,inactive,
O=C(c1ccc(F)cc1)C1CCN(CCn2c(=O)[nH]c3ccccc3c2=O)CC1 [KETANSERIN],77,353,1190,Non-Toxic,,100,180,,,
CN1[C@@H](CC(=O)c2ccccc2)CCC[C@H]1C[C@H](O)c1ccccc1 [LOBELINE],> 10000,1840,1950,,7400,381,4200,,,
COC(=O)[C@H]1[C@H]2C[C@@H]3c4[nH]c5cc(OC)ccc5c4CCN3C[C@H]2C[C@@H](OC(=O)c2cc(OC)c(OC)c(OC)c2)[C@@H]1OC [RESERPINE],,,,,,1.79,,,,Activity (HEK293 [16]): Non-Toxic; Bmax [8]: 0.942 pmol/mg
CN[C@@H]1C[C@H]2O[C@@](C)([C@@H]1OC)n1c3ccccc3c3c4c(c5c6ccccc6n2c5c31)C(=O)NC4 [STAUROSPORINE],,,,,,,,,,Activity (HEK293 [16]): 45%; Activity (HEK293 [17]): 60%
